Bioassay records (PubChem BioAssay)
Tn6 DDE FP: inhibitors of Tn6 peptide binding to fibrin DD(E), primary screen, biochemical, fluorescence polarization, human fibrin, Tn6 probe; 370,000 tested, 0.21% active; AID 720509, 2013; Fibrin DD(E) TRITC-Tn6 fluorescence polarization displacement; Fibrinogen beta chain (Homo sapiens), P02675; inhibition, % at 8.3 µM;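 active means inhibition above a per-campaign cutoff: mean of compounds within control limits plus 3 SD, cut at about 15% in these data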;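 further: 0% = median of all compound wells on the plate and 100% = blocking peptide control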
Target sequence (P02675 whole entry, looked up): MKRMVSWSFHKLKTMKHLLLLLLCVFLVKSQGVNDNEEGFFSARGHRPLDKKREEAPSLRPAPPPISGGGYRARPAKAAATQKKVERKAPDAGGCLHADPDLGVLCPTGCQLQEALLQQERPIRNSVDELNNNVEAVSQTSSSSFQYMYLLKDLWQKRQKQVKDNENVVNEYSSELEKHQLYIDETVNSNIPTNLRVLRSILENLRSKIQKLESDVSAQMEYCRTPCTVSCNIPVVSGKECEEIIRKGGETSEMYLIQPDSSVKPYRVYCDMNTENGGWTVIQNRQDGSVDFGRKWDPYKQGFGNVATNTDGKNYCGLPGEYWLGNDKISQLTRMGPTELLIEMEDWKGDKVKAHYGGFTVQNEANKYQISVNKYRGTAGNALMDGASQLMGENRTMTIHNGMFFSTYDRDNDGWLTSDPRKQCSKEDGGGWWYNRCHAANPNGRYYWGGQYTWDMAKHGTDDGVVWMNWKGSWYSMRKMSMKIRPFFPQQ
CRFBP-R2 agonist: agonists of CRF-BP/CRF-R2 complex, primary screen, cell-based, HEK293, calcium dye fluorescence, uHTS. calcium dye fluorescence (FLIPR); percent of saturating CRF peptide response. CRF-binding protein / CRF receptor 2 complex (human). 350,000 tested, 0.46% active. activation, % at 13.2 µM;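 active means activation of at least 50%, plus an integration ratio under a set limit after plate pattern correction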;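 further: plate controls were neutral control wells without compound for no effect and CRF at EC100 for full effect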
Tn7 DDE FP: inhibitors of Tn7 peptide binding to fibrin DD(E), primary screen, biochemical, fluorescence polarization, human fibrin, Tn7 probe; Fibrinogen beta chain (Homo sapiens), P02675; FP displacement of FITC-Tn7 peptide from fibrin DD(E); 0% = median of compound wells per plate; inhibition, % at 8.3 µM; 370,000 tested, 0.13% active;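 active means inhibition above the mean of compounds falling within the control limits plus 3 SD of them, cut at about 14% in these data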;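 further: 0% = plate median of compound wells and 100% = 10 µM Aha-Tn7 peptide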
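system = human fibrin DD(E) protein | quantity = DD(E) 2 µM final | medium = Tris/NaCl/CaCl2 buffer, pH 7.8 | also added = labelled Tn7 tracer, 0.1 µM | compound dosing = single point at 8.3 µM | timing = compound with protein 10 min, then 3 h after probe, room temperature | signal = FP measurement | benchmarks = Aha-Tn7 high control | repeats = one replicate per compound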
CRFBP-R2 block: antagonists of CRF-BP/CRF-R2 complex, primary screen, cell-based, HEK293, calcium dye fluorescence, uHTS. 350,000 tested, 0.59% active. CRF-induced calcium fluorescence. AID 588475, 2011. inhibition, % at 11.8 µM;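 active means inhibition of the ligand-induced calcium signal above about 50% at the single tested concentration, limit read from the data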
The depositor's hits bear a star; . = no result given. Hits are enriched below; roughly 1.2% of the tested compounds scored in any of these assays.

SMILES	Tn6 DDE FP	CRFBP-R2 agonist	Tn7 DDE FP	CRFBP-R2 block
O=C1/C(=C/c2ccc(N3CCCC3)cc2)NC(=S)N1C1CC1	-10	176*	-19	-192
CCN(c1ccccc1)S(=O)(=O)c1ccc(Cl)c(NC(=O)Nc2ccc(Cl)cc2C#N)c1	-7	0	-7	71*
CCN(CC)C(=O)c1c[nH]c2ccc(S(=O)(=O)Nc3cc(C)cc(C)c3)cc2c1=O	3	125*	2	-106
O=S(=O)(Nc1nc(-c2sccc2Cl)cs1)c1cc(Cl)ccc1Cl	.	-1	.	59*
CN(C)CCNc1ccc2ncn3c4ccc(O)cc4c(=O)c1c23	-4	75*	8	-60
COC(=O)[C@@]12C[C@@H](CC(=O)NCCC(C)C)C(=O)N(CCc3ccc(OC)c(OC)c3)C1=CCC(C)(C)C2	-3	.	2	.
N=C1/C(=C\c2coc3ccccc3c2=O)C(=O)N=C2SC(c3ccncc3)=NN12	-22	159*	-7	-118
COc1ccc(N2CCN(C(=O)c3cc(=O)c4cc(C)c(C)cc4o3)CC2)cc1	-3	-1	5	111*
N#Cc1c(NC(=O)C2CC=CCC2C(=O)O)sc2c1CCCCCC2 (stereo not drawn)	-2	-3	2	4
O=C(O)c1ccccc1NC(=O)c1ccccc1Nc1ccccc1	9	-1	10	52*
CC(C)N1CCN(Cc2nc(-c3ccccc3)cs2)CC1CCO (stereo not drawn)	4	-3	0	82*
Cn1c(COc2ccccc2)nnc1SCc1nc2ccccc2[nH]1	1	-1	-4	-27
CC(C)Oc1cc(F)ccc1-c1cc(C(=O)NCc2ccccn2)[nH]n1	-8	.	3	.
COc1ccccc1C1C(C(=O)NCc2ccccc2)=C(C)Nc2ncnn21 (stereo not drawn)	-1	1	4	6
COc1ccc(C2CC(=O)C(c3ccc(Cl)c(Cl)c3)=CN2Cc2ccccc2)cc1 (stereo not drawn)	-1	.	-2	.
CCc1nnc(NS(=O)(=O)c2ccc(NC(=S)NC(=O)/C=C/c3ccccc3)cc2)s1	-3	-1	10	56*
C[C@H]1[C@@H](NC(=O)Cc2ccsc2)CC[C@@]23CCCN2C(=O)CCC[C@@H]13	-3	.	-6	.
O=C(c1cccc(Oc2ccccc2)c1)N1CCC(Oc2cccnc2)CC1	-5	.	0	.
CC(C)(C)C1CCc2c(sc(NC(=O)C3CC=CCC3C(=O)O)c2C#N)C1 (stereo not drawn)	-4	-3	-4	61*
C[C@H](CO)N1C[C@H](C)[C@@H](CN(C)S(=O)(=O)c2cccs2)Oc2ccc(NC(=O)CCC(F)(F)F)cc2C1=O	3	0	9	5
CCOc1ccc(S(=O)(=O)N2CCN(C(=O)c3ccncc3)CC2)cc1	0	1	4	62*
COC(=O)c1c(NC(=O)COC(=O)CNC(=O)c2cccc(OC(F)F)c2)sc(C)c1C	-2	2	4	1
COc1ccc(NS(=O)(=O)c2cc([N+](=O)[O-])ccc2N/N=C/c2c(C)[nH]c3ccccc23)cc1	-10	51*	2	-42
CNC(=O)c1ccccc1C1(O)c2ccccc2CCc2ccccc21	-5	.	3	.
Cc1nn(-c2ccccc2)c2sc(C(=O)N3CCN(Cc4ccc(F)cc4)CC3)cc12	-1	.	5	.
SMILES	Tn6 DDE FP	CRFBP-R2 agonist	Tn7 DDE FP	CRFBP-R2 block
C/C(=N/NC(=O)c1ccncc1)c1cc2ccc(O)cc2oc1=O	-9	191*	13	-38
COc1ccc2c(C)cc(SCc3c(C)noc3C)nc2c1	-3	-1	-1	56*
CCOC(=O)[C@]12CCC=C1N(Cc1ccccc1)C(=O)[C@H](CC(=O)NCCCCc1ccccc1)C2	-11	.	-9	.
CCOc1ccc(/C=C2\SC(=S)N(CCC(=O)Nc3ccccc3C(=O)O)C2=O)cc1	-1	-3	-8	55*
COC(=O)c1cccc(Cn2ccc3ccc(-c4ccc5ccn(C(=O)c6cccc(OC)c6)c5c4)cc32)c1	6	.	-1	.
COc1cccc(C(=O)OCC(=O)NCCC2=CCCCC2)c1	4	-6	6	103*
O=c1[nH][nH]c(C(F)(F)F)c1C=Nc1ccccc1	-2	-1	-3	19
CNc1nc(Cl)nc(Nc2ccccc2)n1	1	0	1	103*
CCCCCCCCN1C(=O)[C@@H](CC(=O)NCc2cccc(C(F)(F)F)c2)C[C@@]2(C(=O)OC)C1=C[C@H](C(C)C)O[C@@H]2C1CC1	4	.	1	.
CCCCCCN1CCS(=O)(=O)N(Cc2ccc(C)cc2)C(C(=O)OC)C1 (stereo not drawn)	0	.	3	.
COC(=O)c1cc(=O)cc(C(=O)OC)o1	-9	0	0	24
Cn1cccc1/C=C1/SC(=S)N(CC(=O)O)C1=O	0	5	1	11
CC(C)NC(=O)N[C@H]1C[C@@H]2O[C@H](CO)CC[C@@H]2O[C@@H]1CCc1ccc(-c2ccc(F)cc2)cc1	2	.	1	.
CCC1CCCCN1Cc1ccc(OC)c(C)c1 (stereo not drawn)	1	65*	-2	38
Cc1ccsc1/C=N\NC(=O)CCc1c(C)n[nH]c1C	-1	4	5	52*
Cc1nn(-c2ccccc2)cc1/C=N/NC(N)=S	-12	-3	-1	6
O=C(NCCc1cccnc1)C1CCC(=O)N(Cc2ccc(Cl)cc2)C1 (stereo not drawn)	1	1	-7	104*
CC(=O)Nc1ccc(S(=O)(=O)N2CCC(C(=O)O)(c3ccccc3)CC2)cc1	8	-2	-1	8
COC(=O)[C@]12C[C@H](CC(=O)N3CCSCC3)C(=O)N(Cc3ccc(Cl)cc3Cl)C1=C[C@H](C(C)(C)C)O[C@@H]2C	2	.	-3	.
O=C(O)c1cc(-c2ccccc2)nc(-c2ccccc2)c1	-2	-1	3	54*
O=C(NNC(=S)NC(=O)c1ccc(F)cc1)c1ccncc1	1	-2	-5	18
N#C/C(=C\Nc1ccc2cn[nH]c2c1)c1nc(-c2ccccc2)cs1	1	-1	-4	-3
Oc1ccc(Br)cc1/C=N/n1c(COc2ccccc2)n[nH]c1=S	6	-1	-2	-1
Cc1ccc2c(c1)N(C(=O)CCC(=O)N1CCN(c3ccccn3)CC1)CCO2	-2	55*	6	-31
O=C(N/N=C\c1c(O)ccc2ccccc12)c1ccc(S(=O)(=O)N2CCCCC2)cc1	3	203*	3	-326
Oc1ccc2ccccc2c1CN1CCCCC1	-3	109*	-4	17
COc1ccc(OC)c(S(=O)(=O)NCC2CCN(C(=O)C(=O)c3cc4ccccc4o3)CC2)c1	-2	.	0	.
O=[N+]([O-])c1cc2c(cc1Br)-c1ccccc1C2	6	0	2	2
